High-throughput results from PubChem BioAssay.
The list is not random: actives were taken first. Their share in the collection is about 2.4%.
NPY-Y1 PAM-ag – human NPY-Y1 potentiation or agonism, primary screen; P25929; NPY-Y1 expressing cells, potentiator/agonist activation; activation, % at 3.6 µM; 220,000 compounds, 0.37% hits; AID 1304; in the data active means activation above about 33%, passing the limit was not always enough;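 further: cells stimulated with NPY at EC10 then isoproterenol at EC100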
Target sequence (P25929 whole entry, looked up): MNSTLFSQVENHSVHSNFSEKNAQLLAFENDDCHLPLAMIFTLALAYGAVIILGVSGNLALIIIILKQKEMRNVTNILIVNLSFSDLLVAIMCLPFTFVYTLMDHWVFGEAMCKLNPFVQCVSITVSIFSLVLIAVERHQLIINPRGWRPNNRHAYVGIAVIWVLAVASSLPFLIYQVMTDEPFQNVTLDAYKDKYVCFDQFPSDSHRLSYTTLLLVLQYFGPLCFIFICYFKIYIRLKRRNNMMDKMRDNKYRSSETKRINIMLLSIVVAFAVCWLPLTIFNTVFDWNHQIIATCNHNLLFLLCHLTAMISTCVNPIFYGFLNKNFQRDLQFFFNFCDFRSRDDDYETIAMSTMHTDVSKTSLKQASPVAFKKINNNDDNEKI
NPY Y1 blocker – blocks the human neuropeptide Y Y1 receptor; HEK293-CNG Y1 cells, membrane potential fluorescence; NPY at EC95, then isoproterenol; P25929; inhibition, % at 3.6 µM; 200,000 compounds, 1% hits;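 active means inhibition above the campaign mean inhibition of all tested compounds plus 3 SD, cut at about 20% in these data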
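Benchmarks – high control isoproterenol alone, low control NPY with isoproterenol · Material – HEK293 Y1/CNG channel cell line · Times – dye 3 h, compound 60 min room temperature, stimulation 45 min · Probe or stimulus – NPY (25 nM), isoproterenol (1 µM), Ro 20-1724 (25 µM) · Evaluation – % inhibition of NPY effect · Signal – fluorescence, membrane potential probe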
NPY Y2 blocker – antagonists of human neuropeptide Y receptor Y2; 140,000 compounds, 0.99% hits; NPY-Y2 expressing cells, antagonist mode; P49146; inhibition, % at 2.7 µM; AID 793; in the data active means inhibition above about 17%
S1P4 agonist – human S1P4 receptor agonism; S1P4-expressing cell line, agonist reporter assay; 220,000 compounds, 0.35% hits; AID 1509; O95977; activation, % at 4.98 µM; in the data active means activation above about 11%
S1P4 antag – human S1P4 receptor antagonism. inhibition, % at 4.98 µM. 220,000 compounds, 0.26% hits. S1P4-expressing cells, antagonist mode, reporter read-out; in the data active means inhibition above about 29%
NPY2 pot ag – human NPY-Y2 potentiation or agonism, primary screen; 220,000 compounds, 0.45% hits; cells expressing NPY-Y2, potentiator/agonist read-out; activation, % at 3.6 µM; AID 1359; in the data active means activation above about 27%;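 further: cells stimulated with NPY near EC25 plus isoproterenol at EC100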
A number is an active result.

How did Nc1ccc(C(=O)Nc2cccc(N)c2)cc1 do in these assays?
NPY-Y1 PAM-ag: inactive; S1P4 agonist: inactive; S1P4 antag: inactive; NPY2 pot ag: inactive

What do the screens show for `CCN(CC(=O)NC(C)C)C(=O)[C@H](C)NC(=O)c1ccc(Br)cc1`?
NPY-Y1 PAM-ag: inactive; NPY Y1 blocker: inactive; S1P4 agonist: inactive; S1P4 antag: inactive; NPY2 pot ag: inactive

Results for Cc1ccc(-n2ncc(C(=O)Nc3ccc(Cl)cc3)c2C2CCNCC2)cc1C ?
NPY-Y1 PAM-ag: inactive; NPY Y1 blocker: 20; S1P4 agonist: inactive; S1P4 antag: inactive; NPY2 pot ag: inactive

Results for CCC(=O)NC1(C(F)(F)F)C(=O)Nc2c1c(=O)[nH]c(=O)n2CC(C)C (configuration not stated) ?
NPY-Y1 PAM-ag: inactive; S1P4 agonist: inactive; S1P4 antag: inactive; NPY2 pot ag: inactive

How did Cc1ccc(NC(=S)N/N=C/c2c(C)[nH]c3ccccc23)cc1 do in these assays?
NPY-Y1 PAM-ag: 51.3; NPY Y1 blocker: inactive; S1P4 agonist: inactive; S1P4 antag: inactive; NPY2 pot ag: 37.1

How did CCOC(=O)Cn1c(=O)oc2cc(S(=O)(=O)NC3CCCc4ccccc43)ccc21 (configuration not stated) do in these assays?
NPY-Y1 PAM-ag: 63; NPY Y1 blocker: inactive; NPY Y2 blocker: inactive; S1P4 agonist: inactive; S1P4 antag: inactive; NPY2 pot ag: 37

Results for CC(C)(C)NCC(O)COc1ccc(Br)cc1 (configuration not stated) ?
NPY-Y1 PAM-ag: 108; NPY Y1 blocker: inactive; S1P4 agonist: inactive; S1P4 antag: inactive; NPY2 pot ag: 97

What do the screens show for `Cn1cccc1/C=N/NC(=O)CSc1nc2ccccc2[nH]1`?
NPY-Y1 PAM-ag: inactive; S1P4 agonist: inactive; S1P4 antag: inactive; NPY2 pot ag: inactive

What do the screens show for `O=C(OCn1ncc(Cl)c(Cl)c1=O)c1cccc(C(F)(F)F)c1`?
NPY-Y1 PAM-ag: inactive; NPY Y1 blocker: inactive; NPY Y2 blocker: inactive; S1P4 agonist: inactive; S1P4 antag: 34; NPY2 pot ag: inactive

Results for O=C1C2C3C=CC(C3)C2C(=O)N1CCCCCCN1C(=O)C2C3C=CC(C3)C2C1=O (configuration not stated) ?
NPY-Y1 PAM-ag: inactive; NPY Y1 blocker: inactive; S1P4 agonist: inactive; S1P4 antag: inactive; NPY2 pot ag: inactive

Results for Cc1cc(O)ccc1N/C=C/c1onc(C)c1[N+](=O)[O-] ?
NPY-Y1 PAM-ag: inactive; NPY Y1 blocker: inactive; S1P4 agonist: inactive; S1P4 antag: inactive; NPY2 pot ag: inactive

What do the screens show for `Cc1nc(CCNC(=O)c2cccs2)cs1`?
NPY-Y1 PAM-ag: inactive; NPY Y1 blocker: inactive; NPY Y2 blocker: inactive; S1P4 agonist: inactive; S1P4 antag: inactive; NPY2 pot ag: inactive

Results for Cc1cccc2cc(C#N)c(SCC(=O)Nc3ccccc3N3CCOCC3)nc12 ?
NPY-Y1 PAM-ag: inactive; NPY Y1 blocker: inactive; NPY Y2 blocker: inactive; S1P4 agonist: inactive; S1P4 antag: inactive; NPY2 pot ag: inactive

Results for CCCNC(=O)CSCc1nc(-c2ccc(SC)cc2)oc1C ?
NPY-Y1 PAM-ag: inactive; NPY Y1 blocker: inactive; S1P4 agonist: inactive; S1P4 antag: inactive; NPY2 pot ag: inactive

Results for O=C1c2ccccc2C(O)(c2ccccc2)N1c1ccncc1 (configuration not stated) ?
NPY-Y1 PAM-ag: inactive; S1P4 agonist: inactive; S1P4 antag: inactive; NPY2 pot ag: inactive

How did CCOC(=O)C1CCCN(C(=O)c2cnn3c(C(F)F)cc(-c4ccc(C)cc4)nc23)C1 (configuration not stated) do in these assays?
NPY-Y1 PAM-ag: inactive; NPY Y1 blocker: 30; NPY Y2 blocker: 26; S1P4 agonist: inactive; S1P4 antag: inactive; NPY2 pot ag: inactive

How did Cc1ccccc1N=C(NOCc1ccc(Cl)cc1Cl)c1nonc1N do in these assays?
NPY-Y1 PAM-ag: inactive; NPY Y1 blocker: 33; NPY Y2 blocker: 30; S1P4 agonist: inactive; S1P4 antag: inactive; NPY2 pot ag: inactive

Results for Cc1ccc(NCC(O)C(O)C(O)CO)c(N=Nc2ccccc2)c1C (configuration not stated) ?
NPY-Y1 PAM-ag: 99.4; S1P4 agonist: inactive; S1P4 antag: inactive; NPY2 pot ag: 97.5

Results for COc1cccc(CN2CCN(CCc3ccccc3)C(CCO)C2)c1OC (configuration not stated) ?
NPY-Y1 PAM-ag: inactive; NPY Y1 blocker: inactive; S1P4 agonist: inactive; S1P4 antag: inactive; NPY2 pot ag: inactive

How did O=C(Nc1cccc(C(F)(F)F)c1)c1cc(-c2ccc(F)cc2)on1 do in these assays?
NPY-Y1 PAM-ag: inactive; NPY Y1 blocker: 22; NPY Y2 blocker: 24; S1P4 agonist: inactive; S1P4 antag: inactive; NPY2 pot ag: inactive

Results for O=C(Nc1ccc2ccccc2c1)C(c1ccccc1)C1CCCC1 (configuration not stated) ?
NPY-Y1 PAM-ag: inactive; NPY Y1 blocker: 33.1; NPY Y2 blocker: 22.3; S1P4 agonist: inactive; S1P4 antag: inactive; NPY2 pot ag: inactive

What do the screens show for `COC(=O)CN1C(c2ccccc2)=Nc2ccc(Cl)cc2C1c1ccccc1` (configuration not stated)?
NPY-Y1 PAM-ag: inactive; NPY Y1 blocker: 27.2; NPY Y2 blocker: 21.6; S1P4 agonist: inactive; S1P4 antag: inactive; NPY2 pot ag: inactive

What do the screens show for `OCCCCc1nccc2c1[nH]c1ccccc12`?
NPY-Y1 PAM-ag: inactive; S1P4 agonist: inactive; S1P4 antag: inactive; NPY2 pot ag: inactive

How did Cc1ccc(CN2CC(C(=O)Nc3ccc(F)c([N+](=O)[O-])c3)CC2=O)cc1 (configuration not stated) do in these assays?
NPY-Y1 PAM-ag: 81; NPY Y1 blocker: inactive; S1P4 agonist: inactive; S1P4 antag: inactive; NPY2 pot ag: 70

Results for COc1cccc(C(=O)NCc2cn3ccsc3n2)c1 ?
NPY-Y1 PAM-ag: 72; NPY Y1 blocker: inactive; NPY Y2 blocker: inactive; S1P4 agonist: inactive; S1P4 antag: inactive; NPY2 pot ag: 98

How did Cc1cc(C)c(S(=O)(=O)Nc2ccc(OCC(=O)O)cc2)c(C)c1 do in these assays?
NPY-Y1 PAM-ag: 47; NPY Y1 blocker: inactive; NPY Y2 blocker: inactive; S1P4 agonist: inactive; S1P4 antag: inactive; NPY2 pot ag: 51

Results for COC(=O)C1=CN(C2CC2)C=C(C(=O)OC)C1c1ccc(C(F)(F)F)cc1 ?
NPY-Y1 PAM-ag: inactive; NPY Y1 blocker: 21; S1P4 agonist: inactive; S1P4 antag: inactive; NPY2 pot ag: inactive

How did CC(=O)NCCn1c(SCc2ccccc2F)nc2ccccc2c1=O do in these assays?
NPY-Y1 PAM-ag: 77; NPY Y1 blocker: inactive; NPY Y2 blocker: inactive; S1P4 agonist: inactive; S1P4 antag: inactive; NPY2 pot ag: 102
